Test results as given in PubChem BioAssay.

Each compound was assayed against Muscarinic acetylcholine receptor M4 (Homo sapiens) (UniProt P08173) (assay: M4-linked GIRK flux change, two-sided – cell-based, HEK293 M4/GIRK, thallium flux, BTC-AM, M4 allosteric agonist project, primary screen (AID 625;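 further: thallium influx through GIRK channels coupled to M4 in HEK293 cells with BTC-AM dye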)). Settings: at 10 µM, actives lie on both sides;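 active means fluorescence slope after compound addition differing from the mean of all tested samples at 99.7% confidence, mostly higher but some lower; inactive means the rest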.
Chain of Muscarinic acetylcholine receptor M4 (Homo sapiens) (P08173 whole entry, looked up): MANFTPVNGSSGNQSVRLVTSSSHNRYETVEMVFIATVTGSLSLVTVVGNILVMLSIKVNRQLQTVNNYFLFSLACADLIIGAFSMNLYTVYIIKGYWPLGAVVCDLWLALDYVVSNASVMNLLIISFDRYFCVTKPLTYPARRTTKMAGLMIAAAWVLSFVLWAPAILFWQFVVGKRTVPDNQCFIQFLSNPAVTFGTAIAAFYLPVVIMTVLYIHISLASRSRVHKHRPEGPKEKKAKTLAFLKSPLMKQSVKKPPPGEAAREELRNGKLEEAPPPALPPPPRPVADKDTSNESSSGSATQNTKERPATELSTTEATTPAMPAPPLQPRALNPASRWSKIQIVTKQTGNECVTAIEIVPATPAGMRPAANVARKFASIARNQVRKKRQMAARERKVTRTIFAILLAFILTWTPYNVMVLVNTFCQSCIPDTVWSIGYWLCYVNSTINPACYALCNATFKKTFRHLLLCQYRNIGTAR
Summary of the method: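 Material: HEK293 cells with M4 receptor and GIRK channels; Times: cells overnight at 37 °C, BTC-AM loading 1 h, reads 2 min total; Technique: kinetic BTC-AM fluorescence sampled at 1 Hz, 10 s pre-addition baseline; Read-out basis: slope over 15–24 s of trace normalized to starting intensity; Controls: carbachol positive, DMSO negative.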

Fluorescence slope, inactive:
Cc1ccc(-c2cc(C(F)F)nc(NCc3cccnc3)n2)cc1 0.00586
O=C(NCc1ccccc1)N1CCn2c(nc3ccccc32)C1 0.00568
COc1ccc(CN(C)CC(=O)c2c(N)n(Cc3ccccc3)c(=O)n(C)c2=O)c(OC)c1 0.00645
Cc1nc(C)c(C(=O)Nc2ccc(Oc3ccccc3)cc2)o1 0.00832
CCOc1ccc2nc(NC(=O)C(NS(=O)(=O)c3cccs3)C(C)C)sc2c1 (centres undefined) 0.00543
CC1CCN(CCCNC(=O)c2cn(C)c3ccc(S(=O)(=O)N4CCCC4)cc3c2=O)CC1 0.00713
COCCN1C(=O)C(=O)/C(=C(/O)c2cccc(OC)c2)C1c1ccncc1 (centres undefined) 0.00539
C[C@H](NC(=O)Nc1ccccc1F)C(=O)O 0.00462
Nc1c(Sc2ccccc2)c(=O)[nH]c(=O)n1Cc1ccccc1 0.00651
Cc1ccc(C)c(Cn2c(=O)n(CCC(=O)NCc3ccco3)c(=O)c3sccc32)c1 0.00734
CCn1c(=S)sc2nc(C)sc21 0.00458
CC(C)(C)OC(=O)N1CCOCCOCCN(C(=O)OC(C)(C)C)CCOCCOCC1 0.00267
O=C(NC1CCCCC1)C(c1ccco1)N(Cc1cccnc1)C(=O)C1COc2ccccc2O1 (centres undefined) 0.00322
COC(=O)c1c(-c2ccc(F)cc2)noc1N 0.00633
Cn1ccnc1C(O)c1ccco1 (centres undefined) 0.00477
O=C(NCCN1CCOCC1)c1ccc2c(c1)N(Cc1ccccc1)C(=O)CS2 0.00419
N#CC1=C(N)n2c(s/c(=C\c3ccco3)c2=O)=C(C#N)C1c1ccco1 (centres undefined) 0.00353
c1ccc2c(c1)ccc1nnc(-c3ccc4c(c3)OCO4)n12 0.00599
COc1cccc(-c2cc(C(=O)Nc3cc(C)n(Cc4ccc(Cl)cc4)n3)no2)c1 0.0105
CCC(C)n1[nH]c(=O)c2c(C)cc(C)nc21 (centres undefined) 0.00534
CN(CC(=O)Nc1ccncc1)S(=O)(=O)c1ccccc1 0.00615
CC(=O)Oc1cccc(/C=c2\sc3nc(-c4ccco4)nn3c2=O)c1 0.00624
Cn1c(=O)cc(OCC(=O)N2CCN(c3cccc(C(F)(F)F)c3)CC2)c2ccccc21 0.00701
C=CCc1cc(C(=O)N2CCCCC2)ccc1O 0.00415
